Experimental data gathered from unrelated publications.
Compare with care: the assays were run in different laboratories.
MTNR1B: Melatonin receptor type 1B (MTNR1B, Homo sapiens, UniProt P49286)
PDE4D: 3',5'-cyclic-AMP phosphodiesterase 4D (PDE4D, Homo sapiens, UniProt Q08499)

Compound	target	test	test system	setting	endpoint	value
COc1ccc2cccc(C(CO)CNC(=O)CF)c2c1 (stereo not drawn)	MTNR1B	β-arrestin recruitment, agonist	MT2	90 min	Emax	101%
CC[C@H](C)[C@@H]1NC(=O)[C@@H]2CSSC[C@H](NC(=O)[C@@H](NC(=O)CN)[C@@H](C)O)C(=O)N[C@@H](CC(N)=O)C(=O)N[C@@H]([C@@H](C)O)C(=O)N3CCC[C@H]3C(=O)NCC(=O)N[C@H]3CSSC[C@H](NC(=O)[C@H](CCSC)NC(=O)[C@H](CC(C)C)NC(=O)[C@H](CCCNC(=N)N)NC(=O)CNC(=O)CNC(=O)[C@H](CC(=O)O)NC1=O)C(=O)NCC(=O)N[C@@H](CCC(=O)O)C(=O)N[C@@H]([C@@H](C)O)C(=O)N[C@H](C(=O)N[C@H](C(=O)NCC(=O)O)C(C)C)CSSC[C@H](NC(=O)[C@H]([C@@H](C)O)NC3=O)C(=O)N[C@@H](CO)C(=O)N[C@@H](Cc1c[nH]c3ccccc13)C(=O)N1CCC[C@H]1C(=O)N[C@@H](C(C)C)C(=O)N2	Prothrombin (F2, Homo sapiens, UniProt P00734)	binding, SPR	–	–	koff	~0.001 s⁻¹
CCN(CC)CCCC[C@H](NC(=O)[C@H](CC(C)C)NC(=O)[C@H](C)NC(=O)[C@H](Cc1ccccc1)NC(=O)c1ccc(C(C)(C)C)cc1)C(=O)N[C@@H](CO)C(=O)OC	Bromodomain adjacent to zinc finger domain protein 1A (BAZ1A, Homo sapiens, UniProt Q9NRL2)	thermal stability, DSF	–	25 µM	ΔTm	-1.44 °C
Nc1ncc(-c2nc(N3CCOCC3)nc(N3CCOCC3)n2)c(C(F)F)n1	PDE4D	enzyme activity, inhibitor	–	10 µM	remaining activity	75%
COc1cc(O)ccc1/C=C/C(=O)c1ccc(O)cc1	PDE4D	enzyme activity, inhibitor, radiometric	–	5 µM	inhibition	-1.92%
COc1ncccc1-c1cnn2ccc(N3CCN(C(=O)OC(C)C)CC3)nc12	Serine/threonine-protein kinase MAK (MAK, Homo sapiens, UniProt P20794)	binding, competition with immobilised ligand	–	1 µM	remaining binding	100%
CC(C)=CCc1cc(-c2coc3cc(O)cc(O)c3c2=O)cc(O)c1O	PDE4D	enzyme activity, inhibitor, radiometric	–	50 µM	inhibition	100%
COc1ccc2[nH]cc(CCNC(=O)CI)c2c1	MTNR1B	GTPγS binding, agonist, radiometric	–	cell membranes	Emax	123%
O=C(O)CC(O)(CC(=O)O)C(=O)O	PDE4D	enzyme activity, inhibitor, radiometric	–	5 µM	inhibition	16.6%
Cc1nn(C)cc1-c1nc2c(N3CCN(Cc4ccc(Cl)cc4)CC3)c(Cl)cnc2[nH]1	Mitogen-activated protein kinase 7 (MAPK7, Homo sapiens, UniProt Q13164)	binding, competition with immobilised ligand	–	1 µM	remaining binding	100%
CC1(C)[C@@H](O[C@H]2O[C@H](C(=O)O)[C@@H](O)[C@H](O)[C@H]2O[C@@H]2O[C@H](C(=O)O)[C@@H](O)[C@H](O)[C@H]2O)CC[C@]2(C)[C@H]3C(=O)C=C4[C@@H]5C[C@@](C)(C(=O)O)CC[C@]5(C)CC[C@@]4(C)[C@]3(C)CC[C@@H]12	PDE4D	enzyme activity, inhibitor, radiometric	–	50 µM	inhibition	10.9%
c1ccc(C(NCCNC(c2ccccc2)c2ccccc2)c2ccccc2)cc1	Phospholipase A2, major isoenzyme (PLA2G1B, Sus scrofa, UniProt P00592)	cell-free assay, inhibitor	–	10 µM	inhibition	4%
